IC50 data for two sequences are collected here from ChEMBL document CHEMBL1148464, “Cytotoxic activity of metal complexes of biogenic polyamines: polynuclear platinum(II) chelates” (J Med Chem, 2004).

As usually defined, the IC50 is the concentration that inhibits the measured activity by half. Low readings indicate higher potency, high ones lower potency.

What all share (assay type): functional, cell-based
Experiment [1] concerns HSC-3. In words: Cytotoxic potency against human HSC-3 cell line expressed as inhibitory concentration. In short, it runs like this: (§1)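 Adherent cells grown in high-glucose DMEM with 10% FCS, harvested with trypsin/EDTA. Seeded at 3 × 10^5 cells/mL; drug at 5–150 µM added after 24 h, 37 °C. IC50 derived from 72 h exposure dose-response curves; only effects persisting 3 days after drug removal reported. Trypan blue counts plus MTT and Alamar blue viability readouts, triplicate.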

The subject of experiment [2] is HeLa. In words: Cytotoxic potency against human HeLa cell line expressed as inhibitory concentration. In short, it runs like this:
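Monolayers in high-glucose DMEM with 10% FCS, harvested with an EDTA/PBS dissociation medium. Plated at 3 × 10^5 cells/mL, dosed 24 h later with 5–150 µM at 37 °C. IC50 from 72 h dose-response curves, irreversible effects only (3-day drug-free recovery). Measured by Trypan blue exclusion, MTT (570 nm) and Alamar blue (570/600 nm) assays, in triplicate.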

The test system of experiment [3] is L132. Kind of experiment: Cytotoxic potency against human L-132 cell line expressed as inhibitory concentration. In short, it runs like this:
as §1

Experiment [4] deals with THP-1. In words: Cytotoxic potency against human THP-1 cell line expressed as inhibitory concentration. In short, it runs like this:
(§2)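 Suspension cultures in RPMI-1640 with 25 mM HEPES and 10% FCS, seeded at 3 × 10^5 cells/mL; drug (5–150 µM) added 24 h later, 37 °C. IC50 taken from dose-response curves after 72 h exposure, counting irreversible effects only (drug washed out, 3 further days). Read-out by Trypan blue exclusion, MTT (4 h, 570 nm) and Alamar blue (8 h, 570/600 nm); triplicate.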

In experiment [5] the test system is MOLT-3. Kind of experiment: Cytotoxic potency against human MOLT-3 cell line expressed as inhibitory concentration. In short, it runs like this: as §2

CARBOPLATIN returned a half-maximal inhibitory concentration (IC50) in experiment [1] of 3 µM.

For the sequence CISPLATIN, the IC50 in experiment [2] is 2000 nM; in experiment [3] it was 2000 nM; in experiment [4] it was 2000 nM; in experiment [5] it was 4 µM; in experiment [1], 7 µM.
